Measurements reported in PMC2200097 (The Journal of Cell Biology, 1993).

Assays:
[1] = molecular target: peptide 300 (GGWSHW) (human)
[2] = molecular target: peptide 300 (GGWSHW) (human); assay: radioligand binding
melanoma cells = conditions: murine lung colonization assay; ref Tuszynski et al., 1992; cited from earlier work
human plasma fibronectin = human plasma fibronectin (Homo sapiens, UniProt P02751); assay: Direct binding of [125I]fibronectin to immobilized peptides; conditions: solid phase assay, labeled fibronectin
human plasma fibronectin, sequence (P02751 306-608 limits assumed): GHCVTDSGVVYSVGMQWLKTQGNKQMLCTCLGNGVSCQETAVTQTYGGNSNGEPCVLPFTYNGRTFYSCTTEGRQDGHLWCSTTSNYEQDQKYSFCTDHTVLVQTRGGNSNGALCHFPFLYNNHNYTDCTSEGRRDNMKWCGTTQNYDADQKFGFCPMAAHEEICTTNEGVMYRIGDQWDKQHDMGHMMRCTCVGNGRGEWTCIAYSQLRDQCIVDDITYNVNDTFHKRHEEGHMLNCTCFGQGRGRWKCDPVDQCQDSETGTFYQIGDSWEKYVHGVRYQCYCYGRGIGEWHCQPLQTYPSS

fibronectin = fibronectin (Homo sapiens, UniProt P02751); format: binding; conditions: for IC50 for competition of [125I]fibronectin binding to peptide GGWSHW: irrelevant proteins as inhibitors; for Inhibition of fibronectin binding to immobilized peptide GGWSHW, in words: soluble peptide or protein as inhibitor
fibronectin, sequence (P02751 306-608 limits assumed): as above
How it was run: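 Wells were incubated 2 h at 25°C with [¹²⁵I]human plasma fibronectin (0.2 μg/ml final per methods; 0.5 μg/ml per legends) plus serial dilutions of soluble inhibitors. Wells were washed three times with DPBS, cut out and counted. Duplicates; percent of specific binding without inhibitor.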

peptide GGWSHW = peptide GGWSHW (Homo sapiens, UniProt P07996); format: binding; conditions: detection with antibody 191; wells coated with 50 μg/ml GGWSHW
How it was run: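 Peptide GGWSHW (50 μg/ml) was coated on microtiter wells and blocked with 1% BSA. Wells were incubated with graded concentrations of unlabeled intact fibronectin, the 30-kD proteolytic gelatin-binding domain or the 120-kD proteolytic cell-binding fragment. After washing, bound protein was detected sequentially with 5 μg/ml monoclonal antibody 191 and ¹²⁵I-goat anti-IgG, then counted. Values are mean ± SD of duplicates.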

[3] = molecular target: human plasma fibronectin (human); assay: radioligand binding

Molecule: 30-kD proteolytic gelatin-binding domain of fibronectin (domain or fragment)
- half saturation [1]: 15 µg/mL

Molecule: 40-kD recombinant fragment of fibronectin with the same amino terminus as the 28-kD fragment (domain or fragment)
- fold less active as inhibitor than the 33-kD fragment [2]: 10 fold

Molecule: CSTSCG
- Inhibition of metastasis of melanoma cells, in words (melanoma cells): inhibit

Molecule: CSVTCG
- Inhibition of metastasis of melanoma cells, in words (melanoma cells): inhibit

Molecule: DGWSPW (DGWCSPW) [compound 317]
- Fibronectin binding to immobilized peptide, in words (human plasma fibronectin): inactive

Molecule: GGWGPW [compound 318]
- Fibronectin binding to immobilized peptide, in words (human plasma fibronectin): inactive

Molecule: fetuin: irrelevant control protein [reference compound]
- IC50 for competition of [125I]fibronectin binding to peptide GGWSHW (fibronectin): > 200 µg/mL

Molecule: fibronectin
- Half saturation of binding to immobilized peptide GGWSHW (peptide GGWSHW): 0.7 µg/mL
- Inhibition of fibronectin binding to immobilized peptide GGWSHW, in words (fibronectin): competed

Molecule: peptide 340 (AAWSHW)
- IC50 [3]: > 300 µM

Molecule: thrombospondin: human platelet thrombospondin, extracellular matrix glycoprotein
- Inhibition of fibronectin binding to immobilized peptide GGWSHW, in words (fibronectin): competed

Molecule: transferrin: irrelevant control protein [reference compound]
- IC50 for competition of [125I]fibronectin binding to peptide GGWSHW (fibronectin): > 200 µg/mL

B1: ovalbumin: irrelevant control protein (protein)
chain: MGSIGAASMEFCFDVFKELKVHHANENIFYCPIAIMSALAMVYLGAKDSTRTQINKVVRFDKLPGFGDSIEAQCGTSVNVHSSLRDILNQITKPNDVYSFSLASRLYAEERYPILPEYLQCVKELYRGGLEPINFQTAADQARELINSWVESQTNGIIRNVLQPSSVDSQTAMVLVNAIVFKGLWEKAFKDEDTQAMPFRVTEQESKPVQMMYQIGLFRVASMASEKMKILELPFASGTMSMLVLLPDEVSGLEQLESIINFEKLTEWTSSNVMEERKIKVYLPRMKMEEKYNLTSVLMAMGITDVFSSSANLSGISSAESLKISQAVHAAHAEINEAGREVVGSAEAGVDAASVSEEFRADHPFLFCIKHIATNAVLFFGRCVSP
- IC50 for competition of [125I]fibronectin binding to peptide GGWSHW (fibronectin): > 200 µg/mL

Molecule: GGWSHWSPWSS [peptide 256 (…)]
- IC50 [3]: > 300 µM
